Experiment [1] is filed under the species Canis familiaris. Nature of the experiment: In vitro electrophysiological evaluation in canine cardiac ventricular muscle reported as maximum % change for functional refractory period (FRP) at 0.1-100 uM concentration range. Further details: species or system Canis lupus familiaris, Muscle tissue.
Experiment [2] is filed under the species Canis familiaris. Nature of the experiment: In vitro electrophysiological evaluation in canine cardiac ventricular muscle reported as % change for the functional refractory period (FRP) concentration range of 0.1-100 uM. Set-up: species or system Canis lupus familiaris, Muscle tissue. An outline of the steps:
(§1)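 Canine right ventricle and papillary muscle strips in oxygenated Tyrode's solution, fitted with stimulating and recording electrodes. The extra-stimulus conduction-interval method was adapted for in vitro use. FRP and CT were read from a conduction-interval curve before and after various compound concentrations, and expressed as percent change from control. Compounds were taken from 10 mM deionized-water stock into Tyrode's. Each strip was used once as its own control.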

The species named for experiment [3] is Canis familiaris. Nature of the experiment: In vitro electrophysiological evaluation in canine cardiac Purkinje fibres reported as percent change Vmax concentration range of 0.1-100 uM. The experiment is classed as functional. The following applies: Canis lupus familiaris; Purkinje fiber. An outline of the steps:
(§2)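 Canine cardiac Purkinje fibres, intracellular microelectrode recording, paced at a basic cycle length of 1 s. APD95 and Vmax read simultaneously. Compound: 10 mM stock in deionized water, diluted into Tyrode's solution, tested over the stated concentration range. Each fibre used once as its own control. Result is % change from control, given at 10 µM or as the maximum with its concentration. M = <10% decrease or an increase in Vmax.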

Experiment [4] is filed under the species Canis familiaris. The experiment can be described thus: In vitro electrophysiological evaluation in canine cardiac Purkinje fibres reported as percent change Vmax concentration range of 0.1-100 uM; Minimal (<IO%increase or a decrease in CT). The following applies: Canis lupus familiaris; Purkinje fiber. The experiment is classed as functional. An outline of the steps: as §2

For experiment [5], the species on record is Canis familiaris. The experiment can be described thus: In vitro electrophysiological evaluation in canine cardiac Purkinje fibres reported as percent change Vmax concentration range of 0.1-30 uM. It is filed as functional. Particulars: Canis lupus familiaris; Purkinje fiber. An outline of the steps: as §2
The species named for experiment [6] is Canis familiaris. The experiment can be described thus: In vitro electrophysiological evaluation in canine cardiac Purkinje fibres reported as percent change Vmax concentration range of 1-100 uM; Minimal (<IO%increase or a decrease in CT; Minimal (<IO%increase or a decrease in CT). The following applies: Canis lupus familiaris; Purkinje fiber. It is filed as functional. An outline of the steps:
as §2

The species named for experiment [7] is Canis familiaris. The experiment can be described thus: In vitro electrophysiological evaluation in canine cardiac ventricular muscle reported as % change for conduction time(CT) at 0.1-100 uM concentration range; Minimal (<IO%increase or a decrease in CT). It is filed as functional, Canis lupus familiaris, Muscle tissue.
For experiment [8], the species on record is Canis familiaris. The experiment can be described thus: In vitro electrophysiological evaluation in canine cardiac ventricular muscle reported as maximum % change for conduction time(CT) at 0.1-100 uM concentration range; Minimal (<IO%increase or a decrease in CT). The experiment is classed as functional, Canis lupus familiaris, Muscle tissue. An outline of the steps:
as §1

The species named for experiment [9] is Canis familiaris. Nature of the experiment: In vitro electrophysiological evaluation in canine cardiac Purkinje fibres reported as maximum percent change Vmax concentration range of 1-100 uM; M = Minimal(<IO%increase or a decrease in CT). The following applies: Canis lupus familiaris; Purkinje fiber. It is filed as functional. An outline of the steps: as §2

For experiment [10], the species on record is Canis familiaris. The experiment can be described thus: In vitro electrophysiological evaluation in canine cardiac Purkinje fibres reported as maximum percent change Vmax concentration range of 0.1-30 uM. It is filed as functional. The following applies: Canis lupus familiaris; Purkinje fiber. An outline of the steps:
as §2

The species entered for experiment [11] is Canis familiaris. The experiment can be described thus: In vitro electrophysiological activity in canine cardiac Purkinje fibres given as maximum % change for action potential duration at 0.1-100 uM concentration. It is filed as functional, Canis lupus familiaris, Purkinje fiber. An outline of the steps: (§3)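 Canine cardiac Purkinje fibres, intracellular recording at 1 s basic cycle length, over cumulative concentration ranges. Compound 10 mM stock in deionized water diluted into Tyrode's. Each fibre used once as its own control. Value is the maximum % change from control in APD at 95% repolarization, with the concentration where it occurred; both values given if a biphasic response (>20% reversal) occurred.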

Experiment [12] is filed under the species Canis familiaris. Nature of the experiment: In vitro electrophysiological evaluation in canine cardiac Purkinje fibres reported as % change for action potential duration at 0.1-30 uM concentration range. The experiment is classed as functional, Canis lupus familiaris, Purkinje fiber. An outline of the steps: as §2
Experiment [13] is filed under the species Canis familiaris. The experiment can be described thus: In vitro electrophysiological evaluation in canine cardiac Purkinje fibres reported as % change for action potential duration at 1-100 uM concentration range. The experiment is classed as functional, Canis lupus familiaris, Purkinje fiber. An outline of the steps: as §2
For experiment [14], the species on record is Canis familiaris. Nature of the experiment: (§4) In vitro electrophysiological evaluation in canine cardiac Purkinje fibres reported as % change for action potential duration at 0.1-100 uM concentration range. The experiment is classed as functional, Canis lupus familiaris, Purkinje fiber. An outline of the steps: as §2
The species named for experiment [15] is Canis familiaris. The experiment is described as §4. The experiment is classed as functional, Canis lupus familiaris, Purkinje fiber. An outline of the steps: as §2
This is another data set of the same source.

Experiment [16] is filed under the species Canis familiaris. Nature of the experiment: In vitro electrophysiological activity in canine cardiac Purkinje fibres given as maximum % change for action potential duration at 100 uM concentration. It is filed as functional, Canis lupus familiaris, Purkinje fiber. An outline of the steps: as §3
For experiment [17], the species on record is Canis familiaris. The experiment can be described thus: In vitro electrophysiological activity in canine cardiac Purkinje fibres given as maximum % change for action potential duration at 10 uM concentration. It is filed as functional, Canis lupus familiaris, Purkinje fiber. An outline of the steps:
as §3

The species named for experiment [18] is Canis familiaris. Nature of the experiment: In vitro electrophysiological activity in canine cardiac Purkinje fibres given as maximum % change for action potential duration at 95% repolarization at 1 uM concentration. It is filed as functional, Canis lupus familiaris, Purkinje fiber. An outline of the steps: as §3
The species entered for experiment [19] is Canis familiaris. Nature of the experiment: In vitro electrophysiological activity in canine cardiac Purkinje fibres given as maximum % change for action potential duration t 100 uM concentration. It is filed as functional, Canis lupus familiaris, Purkinje fiber. An outline of the steps:
as §3

“And” between values parts separate entries of the source, which are not always exact repeats. Equal entries are not always repeated. Where only a bound is given, the exact number is not on record here.

As to `Cl.Clc1ccc(CCCC2CC3CCN2CC3)cc1` (centres undefined), the FRP in the experiment listed under Canis familiaris [1] and in the experiment listed under Canis familiaris [2] was 25% throughout. For the same compound, the Vmax in the experiment listed under Canis familiaris [3] was -10%; in the experiment listed under Canis familiaris [4] it was -13% and < 10%; in the experiment listed under Canis familiaris [5] it was -23%; in the experiment listed under Canis familiaris [6], under 10%; in the experiment filed under Canis familiaris [9], under 10%; in the experiment filed under Canis familiaris [10] it was under 10%. The CT in the experiment filed under Canis familiaris [7] and in the experiment listed under Canis familiaris [8] was under 10% each time. For the same compound, the APD95 was 13% in the experiment listed under Canis familiaris [11]; 30% in the experiment listed under Canis familiaris [12]; -20% in the experiment listed under Canis familiaris [13]; 21% and 12% in the experiment filed under Canis familiaris [14]; 2% in the experiment listed under Canis familiaris [15]; 21% in the experiment listed under Canis familiaris [16]. Further, the APD95 in the experiment filed under Canis familiaris [17] is 30% and 12%; in the experiment filed under Canis familiaris [18], 40%; in the experiment listed under Canis familiaris [19] it was -20%.

(Values after ChEMBL document CHEMBL1123566, “Synthesis and cardiac electrophysiological activity of 2- and 3-[(substituted phenyl)alkyl]quinuclidines. Structure-activity relationships” (1987).)
